According to ChEMBL document CHEMBL1759916, “Bicyclo[2.2.2]octyltriazole inhibitors of 11β-hydoxysteroid dehydrogenase type 1. Pharmacological agents for the treatment of metabolic syndrome” (Bioorg Med Chem Lett, 2011):
Active and inactive are the calls of the source. No cut-off for these calls is given here.

Columns and labels:
Mus musculus [1] = assay: Inhibition of 11beta-HSD1 in ICR mouse assessed as inhibition of conversion of [3H]-cortisone to [3H]-cortisol at 10 mg/kg, po administered 4 hrs before [3H]-cortisone challenge; assay type: functional
Outline: (§1)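 Mouse pharmacodynamic model. Compound given 10 mg/kg PO, then 3H-cortisone by tail vein injection 1, 4 or 16 h after dosing. […] Plasma compound levels were measured after the PD studies.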

[2] = biological target: T1, 11-beta-hydroxysteroid dehydrogenase type 2 (Mus musculus, UniProt P51661); assay: Inhibition of mouse 11beta-HSD2 expressed in CHO-K1 cells assessed as conversion of [3H]-cortisol to [3H]-cortisone by scintillation proximity assay; assay type: cell-based
T1 sequence (P51661 whole entry): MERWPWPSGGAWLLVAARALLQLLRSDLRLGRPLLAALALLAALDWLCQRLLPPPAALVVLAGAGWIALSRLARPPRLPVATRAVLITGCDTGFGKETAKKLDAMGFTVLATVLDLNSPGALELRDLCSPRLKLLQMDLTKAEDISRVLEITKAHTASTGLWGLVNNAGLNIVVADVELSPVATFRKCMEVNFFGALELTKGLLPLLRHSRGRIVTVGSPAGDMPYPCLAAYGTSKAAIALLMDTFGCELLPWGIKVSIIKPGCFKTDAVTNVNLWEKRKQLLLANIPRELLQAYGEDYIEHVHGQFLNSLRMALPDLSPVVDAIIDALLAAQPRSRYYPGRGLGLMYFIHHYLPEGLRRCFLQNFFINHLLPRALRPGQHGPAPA
Outline: (§2)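 Scintillation proximity assay (SPA). IC50 values are the average of two determinations.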

[3] = biological target: 11-beta-hydroxysteroid dehydrogenase 1 (Homo sapiens, UniProt P28845); assay: Inhibition of human 11beta-HSD1 expressed in CHO-K1 cells assessed as conversion of [3H]-cortisone to [3H]-cortisol by scintillation proximity assay; assay type: cell-based; outline: as §2
Sequence of 11-beta-hydroxysteroid dehydrogenase 1 (Homo sapiens, UniProt P28845) (P28845 whole entry): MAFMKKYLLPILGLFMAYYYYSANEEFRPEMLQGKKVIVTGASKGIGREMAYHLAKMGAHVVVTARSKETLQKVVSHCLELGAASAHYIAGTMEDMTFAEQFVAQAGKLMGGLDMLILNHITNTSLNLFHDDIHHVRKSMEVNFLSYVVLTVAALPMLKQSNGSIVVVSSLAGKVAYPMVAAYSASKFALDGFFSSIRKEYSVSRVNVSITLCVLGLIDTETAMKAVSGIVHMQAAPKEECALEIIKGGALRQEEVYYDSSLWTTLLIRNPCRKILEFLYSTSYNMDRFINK

[4] = biological target: T2, 11-beta-hydroxysteroid dehydrogenase type 2 (Homo sapiens, UniProt P80365); assay: Inhibition of human 11beta-HSD2 expressed in CHO-K1 cells assessed as conversion of [3H]-cortisol to [3H]-cortisone by scintillation proximity assay; assay type: cell-based
T2 sequence (P80365 whole entry): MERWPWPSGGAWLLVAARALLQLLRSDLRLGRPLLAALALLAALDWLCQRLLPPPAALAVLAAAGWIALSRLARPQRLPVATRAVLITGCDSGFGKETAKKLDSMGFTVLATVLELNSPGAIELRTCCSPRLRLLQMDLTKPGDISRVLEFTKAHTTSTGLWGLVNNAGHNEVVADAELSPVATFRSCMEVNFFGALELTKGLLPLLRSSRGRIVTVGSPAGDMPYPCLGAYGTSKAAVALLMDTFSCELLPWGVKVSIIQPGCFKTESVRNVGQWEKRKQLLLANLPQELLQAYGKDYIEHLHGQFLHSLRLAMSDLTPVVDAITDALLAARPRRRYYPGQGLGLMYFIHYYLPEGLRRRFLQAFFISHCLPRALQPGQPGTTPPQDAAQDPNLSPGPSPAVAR

[5] = Clearance in C57 mouse at 2 mg/kg, iv; assay type: ADME, organism-based; set-up: dose 2 mg/kg, route intravenous; details: in vivo
Outline: (§3)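 Mouse PK from 2 mg/kg IV and 10 mg/kg oral dosing. The PO AUC is reported normalized to dose.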

[6] = Bioavailability in C57 mouse at 2 mg/kg, iv and 10 mg/kg, po; assay type: ADME, organism-based; details: in vivo; outline: as §3
[7] = biological target: 11-beta-hydroxysteroid dehydrogenase 1 (Mus musculus, UniProt P50172); assay: Inhibition of mouse 11beta-HSD1 expressed in CHO-K1 cells assessed as conversion of [3H]-cortisone to [3H]-cortisol by scintillation proximity assay; assay type: cell-based
Sequence of 11-beta-hydroxysteroid dehydrogenase 1 (Mus musculus, UniProt P50172) (P50172 whole entry): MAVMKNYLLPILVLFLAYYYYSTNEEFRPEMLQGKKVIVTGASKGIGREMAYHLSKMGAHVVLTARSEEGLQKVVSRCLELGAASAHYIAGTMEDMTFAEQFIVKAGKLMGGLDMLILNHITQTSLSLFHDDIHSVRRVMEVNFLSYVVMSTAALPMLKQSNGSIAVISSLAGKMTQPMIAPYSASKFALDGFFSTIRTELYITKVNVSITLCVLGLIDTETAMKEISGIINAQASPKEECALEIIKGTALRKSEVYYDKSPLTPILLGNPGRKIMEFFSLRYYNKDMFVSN

Mus musculus [8] = assay: Inhibition of 11beta-HSD1 in ICR mouse assessed as inhibition of conversion of [3H]-cortisone to [3H]-cortisol at 10 mg/kg, po administered 16 hrs before [3H]-cortisone challenge; assay type: functional; outline: as §1
[9] = biological target: T3, Nuclear receptor subfamily 1 group I member 2 (Homo sapiens, UniProt O75469); assay: Activation of PXR
T3 sequence (O75469 whole entry): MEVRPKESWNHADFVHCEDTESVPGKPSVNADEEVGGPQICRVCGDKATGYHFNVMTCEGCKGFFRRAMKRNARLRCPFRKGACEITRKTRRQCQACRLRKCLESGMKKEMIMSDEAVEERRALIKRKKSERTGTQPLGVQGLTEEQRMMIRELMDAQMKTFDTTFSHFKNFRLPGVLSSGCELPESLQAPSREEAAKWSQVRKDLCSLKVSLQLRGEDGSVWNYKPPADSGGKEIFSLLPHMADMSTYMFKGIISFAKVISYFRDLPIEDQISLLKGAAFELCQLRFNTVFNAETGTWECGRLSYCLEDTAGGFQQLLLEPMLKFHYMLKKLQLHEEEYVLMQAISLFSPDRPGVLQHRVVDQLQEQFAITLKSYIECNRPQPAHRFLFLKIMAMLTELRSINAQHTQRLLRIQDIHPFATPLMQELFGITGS
Outline: (§4)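 Cyp induction potential assessed in human liver microsomes; read out as human PXR activation, with test compound at 10 μM.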

[10] = Volume of distribution in C57 mouse at 2 mg/kg, iv and 10 mg/kg, po; assay type: ADME, organism-based; details: in vivo
[11] = Half life in C57 mouse at 2 mg/kg, iv and 10 mg/kg, po; assay type: ADME, organism-based; details: in vivo
[12] = Tmax in C57 mouse at 2 mg/kg, iv and 10 mg/kg, po; assay type: ADME, organism-based; details: in vivo
[13] = Clearance in Sprague-Dawley rat at 1 mg/kg, iv and 4 mg/kg, po; assay type: ADME, organism-based; details: in vivo
[14] = Volume of distribution in Sprague-Dawley rat at 1 mg/kg, iv and 4 mg/kg, po; assay type: ADME, organism-based; details: in vivo
[15] = Half life in Sprague-Dawley rat at 1 mg/kg, iv and 4 mg/kg, po; assay type: ADME, organism-based; details: in vivo
[16] = Tmax in Sprague-Dawley rat at 1 mg/kg, iv and 4 mg/kg, po; assay type: ADME, organism-based; details: in vivo
[17] = Bioavailability in Sprague-Dawley rat 1 mg/kg, iv and 4 mg/kg, po; assay type: ADME, organism-based; details: in vivo
[18] = Clearance in Beagle dog at 0.5 mg/kg, iv and 2 mg/kg, po; assay type: ADME, organism-based, Canis lupus familiaris; details: in vivo
[19] = Volume of distribution in Beagle dog at 0.5 mg/kg, iv and 2 mg/kg, po; assay type: ADME, organism-based, Canis lupus familiaris; details: in vivo
[20] = Half life in Beagle dog at 0.5 mg/kg, iv and 2 mg/kg, po; assay type: ADME, organism-based, Canis lupus familiaris; details: in vivo
[21] = Tmax in Beagle dog at 0.5 mg/kg, iv and 2 mg/kg, po; assay type: ADME, organism-based, Canis lupus familiaris; details: in vivo
[22] = Bioavailability in Beagle dog at 0.5 mg/kg, iv and 2 mg/kg, po; assay type: ADME, organism-based, Canis lupus familiaris; details: in vivo
[23] = Clearance in rhesus monkey at 0.5 mg/kg, iv and 2 mg/kg, po; assay type: ADME, organism-based, Macaca mulatta; details: in vivo
[24] = Volume of distribution in rhesus monkey at 0.5 mg/kg, iv and 2 mg/kg, po; assay type: ADME, organism-based, Macaca mulatta; details: in vivo
[25] = Half life in rhesus monkey at 0.5 mg/kg, iv and 2 mg/kg, po; assay type: ADME, organism-based, Macaca mulatta; details: in vivo
[26] = Tmax in rhesus monkey at 0.5 mg/kg, iv and 2 mg/kg, po; assay type: ADME, organism-based, Macaca mulatta; details: in vivo
[27] = Bioavailability in rhesus monkey at 0.5 mg/kg, iv and 2 mg/kg, po; assay type: ADME, organism-based, Macaca mulatta; details: in vivo
[28] = Solubility of the compound in water; assay type: physicochemical
[29] = Distribution coefficient, log D of the compound by HPLC analysis; assay type: physicochemical; details: octanol/water
[30] = biological target: T3, Nuclear receptor subfamily 1 group I member 2; assay: Activation of human PXR at 10 uM; outline: as §4
Mus musculus [31] = species on record: Mus musculus; assay: Antiobesity activity in diet-induced obesity mouse model; assay type: functional, organism-based
Mus musculus [32] = species on record: Mus musculus; assay: Antiatherosclerotic activity in Apo-E knockout mouse model; assay type: functional, organism-based
Mus musculus [33] = species on record: Mus musculus; assay: Antidiabetic activity in B6-Ay mouse by oral glucose tolerance test; assay type: functional, organism-based
[34] = Induction of cytochrome P450 activity in human liver microsomes; assay type: ADME; outline: as §4
Mus musculus [35] = assay: Inhibition of 11beta-HSD1 in ICR mouse assessed as inhibition of conversion of [3H]-cortisone to [3H]-cortisol at 10 mg/kg, po administered 1 hr before [3H]-cortisone challenge; assay type: functional; outline: as §1

## CCCCCC12CCC(c3nnc(-c4ccccc4C(F)(F)F)n3C)(CC1)CC2
Mus musculus [1]
  inhibition in vivo at 10 mg/kg: 98%
[2]
  IC50: > 4000 nM
[3]
  IC50: 1.8 nM
[4]
  IC50: 1300 nM
[5]
  clearance: 273 mL/min/kg
[6]
  bioavailability: 20%

## CC(O)CCCC12CCC(c3nnc(-c4ccccc4C(F)(F)F)n3C)(CC1)CC2 (configuration not stated)
Mus musculus [1]
  inhibition in vivo at 10 mg/kg: 97%
[7]
  IC50: 1.7 nM
[2]
  IC50: > 4000 nM
[3]
  IC50: < 1 nM
[4]
  IC50: > 1000 nM
[5]
  clearance: 88 mL/min/kg
[6]
  bioavailability: 21%

## CC(=O)CCCC12CCC(c3nnc(-c4ccccc4C(F)(F)F)n3C)(CC1)CC2
Mus musculus [8]
  inhibition in vivo at 10 mg/kg: 32%
Mus musculus [1]
  inhibition in vivo at 10 mg/kg: 90%
[7]
  IC50: 1.3 nM
[2]
  IC50: > 4000 nM
[3]
  IC50: 1.2 nM
[4]
  IC50: 4000 nM
[5]
  clearance: 21 mL/min/kg
[6]
  bioavailability: 25%

## Cn1c(-c2ccccc2C(F)(F)F)nnc1C12CCC(CCCC(C)(F)F)(CC1)CC2
Mus musculus [8]
  inhibition in vivo at 10 mg/kg: 94%
Mus musculus [1]
  inhibition in vivo at 10 mg/kg: 99%
[7]
  IC50: < 1 nM
[2]
  IC50: > 4000 nM
[3]
  IC50: < 1 nM
[4]
  IC50: > 4000 nM
[5]
  clearance: 14 mL/min/kg
[6]
  bioavailability: 36%

## Cn1c(-c2ccccc2C(F)(F)F)nnc1C12CCC(COc3ccc(Cl)cc3)(CC1)CC2
Mus musculus [8]
  inhibition in vivo at 10 mg/kg: 77%
Mus musculus [1]
  inhibition in vivo at 10 mg/kg: 98%
[7]
  IC50: 1.5 nM
[3]
  IC50: 1.1 nM
[9]
  Activity: Active

## CCS(=O)(=O)CCC12CCC(c3nnc(-c4ccccc4C(F)(F)F)n3C)(CC1)CC2
Mus musculus [8]
  inhibition in vivo at 10 mg/kg: 76%
Mus musculus [1]
  inhibition in vivo at 10 mg/kg: 89%
[5]
  clearance: 2.1 mL/min/kg
[6]
  bioavailability: 24%
[10]
  Vd: 0.72 L/kg
[11]
  half-life: 4.8 h
[12]
  Tmax: 5 h
[13]
  clearance: 2.9 mL/min/kg
[14]
  Vd: 1.1 L/kg
[15]
  half-life: 4.9 h
[16]
  Tmax: 2 h
[17]
  bioavailability: 87%
[18]
  clearance: 1.9 mL/min/kg
[19]
  Vd: 1.7 L/kg
[20]
  half-life: 12.2 h
[21]
  Tmax: 2 h
[22]
  bioavailability: 59%
[23]
  clearance: 4 mL/min/kg
[24]
  Vd: 1.6 L/kg
[25]
  half-life: 6.5 h
[26]
  Tmax: 2 h
[27]
  bioavailability: 89%
[28]
  solubility: > 1000 µg/mL
[29]
  logD: 2.2
[30]
  Activity: < 10%
Mus musculus [31]
  Activity: Active
Mus musculus [32]
  Activity: Active
Mus musculus [33]
  Activity: Active
[34]
  Activity: Not Active

## CCCCCC12CCC(c3nnc4n3CCCCCC4)(CC1)CC2
Mus musculus [35]
  inhibition in vivo at 10 mg/kg: 71%
Mus musculus [1]
  inhibition in vivo at 10 mg/kg: 51%
[3]
  IC50: 4 nM
[6]
  bioavailability: 6%

## Cn1c(-c2ccccc2C(F)(F)F)nnc1C12CCC(CCS(=O)(=O)C(F)(F)F)(CC1)CC2
Mus musculus [8]
  inhibition in vivo at 10 mg/kg: 78%
Mus musculus [1]
  inhibition in vivo at 10 mg/kg: 81%
[7]
  IC50: 2.2 nM
[2]
  IC50: > 4000 nM
[3]
  IC50: 6.1 nM
[4]
  IC50: > 4000 nM

## CC(O)CCCC12CCC(c3nnc4n3CCCCCC4)(CC1)CC2 (configuration not stated)
Mus musculus [35]
  inhibition in vivo at 10 mg/kg: 67%
Mus musculus [1]
  inhibition in vivo at 10 mg/kg: 41%
[7]
  IC50: 19 nM
[3]
  IC50: 35 nM
